Reference: ChEMBL document CHEMBL1649163, “Surfactants, aromatic and isoprenoid compounds, and fatty acid biosynthesis inhibitors suppress Staphylococcus aureus production of toxic shock syndrome toxin 1” (2009)

Experiments:
Type in all cases: functional
Staphylococcus aureus [1] = test: Effect on growth in Staphylococcus aureus MN8 at 10.7 mM after 24 hrs (reference value: 100%)
Procedure, shortened: (§1)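 Test-tube growth assay: 10 ml growth medium (brain heart infusion with 10% fetal bovine serum, MgCl2, L-glutamine) inoculated to 5 × 10^6 CFU/ml from a 24 h 37°C preculture. Compound diluted in medium, or dissolved in methanol with methanol-matched controls. After 24 h at 37°C with 5% CO2, OD600 and viable counts read. Growth given as % of CFU/ml of untreated controls in the same experiment.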

Staphylococcus aureus [2] = test: microbe, parasite or virus in culture; conditions: 24 h
Staphylococcus aureus [3] = test: microbe, parasite or virus in culture; conditions: 24 h; remark: listed apart in the source
Staphylococcus aureus [4] = test: Effect on growth in Staphylococcus aureus MN8 at 3.75 mM after 24 hrs (reference value: 100%); procedure, shortened: as §1
Staphylococcus aureus [5] = test: Effect on growth in Staphylococcus aureus MN8 at 0.75 mM after 24 hrs (reference value: 100%); procedure, shortened: as §1
Staphylococcus aureus [6] = test: Effect on growth in Staphylococcus aureus MN8 at 9.8 mM after 24 hrs (reference value: 100%); procedure, shortened: as §1
Staphylococcus aureus [7] = test: microbe, parasite or virus in culture; conditions: 24 h; remark: listed apart in the source
Staphylococcus aureus [8] = test: Effect on growth in Staphylococcus aureus MN8 at 0.10 % after 24 hrs (reference value: 100%); procedure, shortened: as §1
Staphylococcus aureus [9] = test: Effect on growth in Staphylococcus aureus MN8 at 0.50 % after 24 hrs (reference value: 100%); procedure, shortened: as §1
Staphylococcus aureus [10] = test system: Staphylococcus aureus
Staphylococcus aureus [11] = test system: Staphylococcus aureus; remark: listed apart in the source
Staphylococcus aureus [12] = test: Effect on growth in Staphylococcus aureus MN8 at 37.50 mM after 24 hrs (reference value: 100%); procedure, shortened: as §1
Staphylococcus aureus [13] = test: microbe, parasite or virus in culture; conditions: 24 h; remark: listed apart in the source
Staphylococcus aureus [14] = test: microbe, parasite or virus in culture; conditions: 24 h; remark: listed apart in the source
Staphylococcus aureus [15] = test: Effect on growth in Staphylococcus aureus MN8 at 7.50 mM after 24 hrs (reference value: 100%); procedure, shortened: as §1
Staphylococcus aureus [16] = test: microbe, parasite or virus in culture; conditions: 24 h; remark: listed apart in the source
Staphylococcus aureus [17] = test: Effect on growth in Staphylococcus aureus MN8 at 1.00 mM after 24 hrs (reference value: 100%); procedure, shortened: as §1
Staphylococcus aureus [18] = test: Effect on growth in Staphylococcus aureus MN8 at 2.00 mM after 24 hrs (reference value: 100%); procedure, shortened: as §1
Staphylococcus aureus [19] = test: microbe, parasite or virus in culture; conditions: 24 h; remark: listed apart in the source
Staphylococcus aureus [20] = test: Effect on growth in Staphylococcus aureus MN8 at 0.67 mM after 24 hrs (reference value: 100%); procedure, shortened: as §1
Staphylococcus aureus [21] = test: microbe, parasite or virus in culture; conditions: 24 h; remark: listed apart in the source
Staphylococcus aureus [22] = test: microbe, parasite or virus in culture; conditions: 24 h; remark: listed apart in the source
Staphylococcus aureus [23] = test: Effect on growth in Staphylococcus aureus MN8 at 0.05 mM after 24 hrs (reference value: 100%); procedure, shortened: as §1
Staphylococcus aureus [24] = test: microbe, parasite or virus in culture; conditions: 24 h; remark: listed apart in the source
Staphylococcus aureus [25] = test: Effect on growth in Staphylococcus aureus FRI-1187 at 0.05 mM after 24 hrs (reference value: 100%); procedure, shortened: as §1
Staphylococcus aureus [26] = test: Effect on growth in Staphylococcus aureus FRI-1187 at 0.50 mM after 24 hrs (reference value: 100%); procedure, shortened: as §1
Staphylococcus aureus [27] = test: Effect on growth in Staphylococcus aureus MN8 at 0.01 mM after 24 hrs (reference value: 100%); procedure, shortened: as §1
Staphylococcus aureus [28] = test: microbe, parasite or virus in culture; conditions: 24 h; remark: listed apart in the source
Staphylococcus aureus [29] = test: Effect on growth in Staphylococcus aureus FRI-1187 at 1.50 mM after 24 hrs (reference value: 100%); procedure, shortened: as §1
Staphylococcus aureus [30] = test: Effect on growth in Staphylococcus aureus FRI-1187 at 3.00 mM after 24 hrs (reference value: 100%); procedure, shortened: as §1
Staphylococcus aureus [31] = test: microbe, parasite or virus in culture; conditions: 24 h; remark: listed apart in the source
Staphylococcus aureus [32] = test: microbe, parasite or virus in culture; conditions: 26 h
Staphylococcus aureus [33] = test: microbe, parasite or virus in culture; conditions: 32 h
Staphylococcus aureus [34] = test: microbe, parasite or virus in culture; conditions: 32 h; remark: listed apart in the source
Staphylococcus aureus [35] = test: microbe, parasite or virus in culture; conditions: 28 h
Staphylococcus aureus [36] = test: microbe, parasite or virus in culture; conditions: 32 h; remark: listed apart in the source
Staphylococcus aureus [37] = test: microbe, parasite or virus in culture; conditions: 24 h; remark: listed apart in the source
Staphylococcus aureus [38] = test: microbe, parasite or virus in culture; conditions: 26 h; remark: listed apart in the source

CCCCCCCCCCCC(=O)OCC(O)CO (racemic) [GLYCEROL MONOLAURATE]
Activity (Staphylococcus aureus [1]): 36.3%
inhibition at 10700 µM (Staphylococcus aureus [2]): 5.2%

CC(=O)/C=C/C1=C(C)CCCC1(C)C [BETA-IONONE]
inhibition at 750 µM (Staphylococcus aureus [3]): 10%
Activity (Staphylococcus aureus [4]): 1%
Activity (Staphylococcus aureus [5]): 27.1%

C=CC(C)(O)CCC=C(C)C (stereo unspecified) [LINALOOL]
inhibition at 750 µM (Staphylococcus aureus [3]): 12.2%
Activity (Staphylococcus aureus [5]): 121.6%

CCCCCCCCCCCCOCCOCCOCCOC(=O)CC(C(=O)[O-])S(=O)(=O)[O-].[Na+].[Na+] (stereo unspecified) [DISODIUM LAURETH SULFOSUCCCINATE]
Activity (Staphylococcus aureus [6]): 10.3%
inhibition at 9800 µM (Staphylococcus aureus [7]): 0.6%

O=C(O)c1cc(O)c(O)c(O)c1 [GALLIC ACID]
Activity (Staphylococcus aureus [8]): 45%
Activity (Staphylococcus aureus [9]): 2.6%
inhibition (INH) (Staphylococcus aureus [10]): 8.7%
inhibition (INH) (Staphylococcus aureus [11]): 41.4%

CC(=O)Nc1ccc(O)cc1 [ACETAMINOPHEN]
Activity (Staphylococcus aureus [8]): 44.2%
Activity (Staphylococcus aureus [9]): 13.2%
inhibition (INH) (Staphylococcus aureus [10]): 10.8%
inhibition (INH) (Staphylococcus aureus [11]): 56.3%

OCCOc1ccccc1 [PHENOXYETHANOL]
Activity (Staphylococcus aureus [8]): 54.3%
Activity (Staphylococcus aureus [9]): 32.3%
inhibition (INH) (Staphylococcus aureus [10]): 25.1%
inhibition (INH) (Staphylococcus aureus [11]): 42.3%

CC1(O)CCC(C(C)(C)O)CC1 (stereo unspecified) [TERPIN]
Activity (Staphylococcus aureus [12]): 118.7%
inhibition at 7500 µM (Staphylococcus aureus [13]): 77.9%
inhibition at 37500 µM (Staphylococcus aureus [14]): 23.8%
Activity (Staphylococcus aureus [15]): 124.7%

Oc1ccc(Cc2ccccc2)cc1
inhibition at 1000 µM (Staphylococcus aureus [16]): 91%
Activity (Staphylococcus aureus [17]): 70.2%
Activity (Staphylococcus aureus [18]): 37.1%
inhibition at 2000 µM (Staphylococcus aureus [19]): 77.2%

Cc1ccc(C(C)C)c(O)c1 [THYMOL]
Activity (Staphylococcus aureus [20]): 99%
inhibition at 670 µM (Staphylococcus aureus [21]): 37.4%

Oc1cc(Cl)ccc1Oc1ccc(Cl)cc1Cl [TRICLOSAN]
inhibition at 50 µM (Staphylococcus aureus [22]): 9.9%
Activity (Staphylococcus aureus [23]): 0%
inhibition at 500 µM (Staphylococcus aureus [24]): 3.7%
Activity (Staphylococcus aureus [25]): 136.4%
Activity (Staphylococcus aureus [26]): 35.5%
Activity (Staphylococcus aureus [27]): 5.6%

COc1cc(C(=O)O)ccc1O [VANILLIC ACID]
Activity (Staphylococcus aureus [8]): 24.5%
inhibition (INH) (Staphylococcus aureus [11]): 38.5%

O=C(O)c1ccccc1O [SALICYLIC ACID]
Activity (Staphylococcus aureus [8]): 31%
inhibition (INH) (Staphylococcus aureus [11]): 26.3%

Oc1c(Cl)cc(Cl)c(Cl)c1Cc1c(O)c(Cl)cc(Cl)c1Cl [HEXACHLOROPHENE]
inhibition at 1500 µM (Staphylococcus aureus [28]): 74.3%
inhibition at 1000 µM (Staphylococcus aureus [16]): 48.1%
Activity (Staphylococcus aureus [17]): 143.81%
Activity (Staphylococcus aureus [29]): 75%
Activity (Staphylococcus aureus [30]): 35.2%
Activity (Staphylococcus aureus [18]): 123.7%
inhibition at 2000 µM (Staphylococcus aureus [19]): 19.6%
inhibition at 3000 µM (Staphylococcus aureus [31]): 63.5%

CCCCCCCCCCCCOCCOCCOCCOCCO [LAURETH 4]
inhibition at 2000 µM (Staphylococcus aureus [32]): 1.7%
inhibition at 20000 µM (Staphylococcus aureus [33]): 0%
inhibition at 2000 µM (Staphylococcus aureus [34]): 0.1%
inhibition at 10000 µM (Staphylococcus aureus [35]): 2.9%
inhibition at 10000 µM (Staphylococcus aureus [36]): 0%
inhibition at 10000 µM (Staphylococcus aureus [37]): 0.2%
inhibition at 20000 µM (Staphylococcus aureus [38]): 1.5%
